The record followed here is ChEMBL document CHEMBL1132386, “Mixture-based synthetic combinatorial libraries” (J Med Chem, 1999).

Experiment [1] has as its target Kappa-type opioid receptor (Cavia porcellus) (UniProt P41144). Put plainly: Inhibitory activity for kappa opioid receptor.
Another experiment concerns the target Acetylcholinesterase (Homo sapiens, UniProt P22303). In words: Enzyme inhibitory activity towards Acetylcholinesterase.
Experiment [2] in a line: Enzyme inhibitory activity towards Matrix metalloproteases.
In experiment [3] the target is Kappa-type opioid receptor (Cavia porcellus, UniProt P41144). Put plainly: Inhibition of Opioid receptor kappa 1 binding. In a few lines:
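Kappa opioid radioreceptor binding in guinea pig brain homogenate with 3 nM [3H]U69,593 as radioligand, incubated 2.5 h at 25°C. Library mixtures were screened at 4 μg/mL. Data were normalized to percent inhibition using background and total binding.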

Experiment [4] addresses Sigma non-opioid intracellular receptor 1 (Homo sapiens, UniProt Q99720). Put plainly: Inhibitory activity towards Sigma opioid receptor type 1.
Experiment [5] deals with GABA-A receptor; anion channel. Put plainly: Inhibition of binding to GABA-A Benzodiazepine receptor. The class given is protein-complex assay.
The next experiment concerns the target Mu-type opioid receptor (Homo sapiens, UniProt P35372). Put plainly: Antagonistic activity towards Opioid receptor mu 1. The class given is functional.
In experiment [6] the target is T1, Adenosine deaminase (Homo sapiens) (UniProt P00813).
T1 sequence (whole entry): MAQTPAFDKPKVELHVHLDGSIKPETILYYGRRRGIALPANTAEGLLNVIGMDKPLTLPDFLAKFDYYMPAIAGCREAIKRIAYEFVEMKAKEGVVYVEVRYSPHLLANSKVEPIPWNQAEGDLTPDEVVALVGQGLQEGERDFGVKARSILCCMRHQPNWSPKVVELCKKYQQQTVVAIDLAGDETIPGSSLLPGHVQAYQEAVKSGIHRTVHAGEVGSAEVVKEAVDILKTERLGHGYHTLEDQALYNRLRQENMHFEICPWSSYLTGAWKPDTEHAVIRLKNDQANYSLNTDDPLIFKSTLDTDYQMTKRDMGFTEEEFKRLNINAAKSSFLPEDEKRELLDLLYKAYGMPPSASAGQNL

Chain of Kappa-type opioid receptor (Cavia porcellus) (P41144 whole entry, looked up): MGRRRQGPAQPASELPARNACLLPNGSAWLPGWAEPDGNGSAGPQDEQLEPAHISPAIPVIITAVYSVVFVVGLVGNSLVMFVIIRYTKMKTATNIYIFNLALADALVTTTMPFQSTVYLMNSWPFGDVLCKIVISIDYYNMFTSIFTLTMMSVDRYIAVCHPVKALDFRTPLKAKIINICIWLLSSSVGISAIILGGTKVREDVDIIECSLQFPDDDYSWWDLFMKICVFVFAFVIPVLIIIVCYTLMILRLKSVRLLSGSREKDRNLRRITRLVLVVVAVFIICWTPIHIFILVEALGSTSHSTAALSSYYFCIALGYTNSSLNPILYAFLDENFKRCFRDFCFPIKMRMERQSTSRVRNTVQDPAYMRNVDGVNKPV
Chain of Sigma non-opioid intracellular receptor 1 (Q99720 whole entry): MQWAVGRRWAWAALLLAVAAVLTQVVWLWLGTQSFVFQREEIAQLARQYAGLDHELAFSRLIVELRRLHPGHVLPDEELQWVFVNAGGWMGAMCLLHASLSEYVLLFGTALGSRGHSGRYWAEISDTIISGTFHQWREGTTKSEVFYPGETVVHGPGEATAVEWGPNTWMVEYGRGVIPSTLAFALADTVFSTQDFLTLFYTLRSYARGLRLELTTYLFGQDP
Chain of Kappa-type opioid receptor (P41144 whole entry): as the sequence (P41144 whole entry, looked up) above
Chain of Mu-type opioid receptor (P35372 whole entry): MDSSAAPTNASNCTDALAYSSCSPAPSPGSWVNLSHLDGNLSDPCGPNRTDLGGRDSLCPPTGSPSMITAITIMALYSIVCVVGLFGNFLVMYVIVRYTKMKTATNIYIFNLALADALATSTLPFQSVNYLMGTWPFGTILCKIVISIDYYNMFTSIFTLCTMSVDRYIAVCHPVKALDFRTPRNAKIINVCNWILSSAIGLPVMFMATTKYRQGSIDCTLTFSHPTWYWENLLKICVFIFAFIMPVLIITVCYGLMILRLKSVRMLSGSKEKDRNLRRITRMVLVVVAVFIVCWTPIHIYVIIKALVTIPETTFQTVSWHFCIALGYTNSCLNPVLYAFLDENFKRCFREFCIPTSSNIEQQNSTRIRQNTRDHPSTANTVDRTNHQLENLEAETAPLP
Chain of Acetylcholinesterase (P22303 whole entry): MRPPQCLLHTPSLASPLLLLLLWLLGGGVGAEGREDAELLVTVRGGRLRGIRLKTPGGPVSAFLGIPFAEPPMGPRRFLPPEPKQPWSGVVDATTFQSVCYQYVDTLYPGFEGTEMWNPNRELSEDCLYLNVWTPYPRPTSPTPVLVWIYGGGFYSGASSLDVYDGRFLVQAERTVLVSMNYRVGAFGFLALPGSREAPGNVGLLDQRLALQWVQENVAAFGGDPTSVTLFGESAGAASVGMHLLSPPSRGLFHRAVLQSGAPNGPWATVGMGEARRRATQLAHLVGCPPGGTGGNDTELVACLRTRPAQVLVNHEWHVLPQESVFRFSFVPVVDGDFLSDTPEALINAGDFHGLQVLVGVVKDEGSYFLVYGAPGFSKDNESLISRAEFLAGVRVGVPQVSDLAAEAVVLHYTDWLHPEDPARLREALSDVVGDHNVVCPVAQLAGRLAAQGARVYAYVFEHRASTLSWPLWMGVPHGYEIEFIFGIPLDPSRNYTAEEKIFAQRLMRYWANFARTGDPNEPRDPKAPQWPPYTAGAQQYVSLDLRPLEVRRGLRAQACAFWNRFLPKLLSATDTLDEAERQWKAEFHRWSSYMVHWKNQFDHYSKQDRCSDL

For `CC(N1C2=NC[C@H](C3CCCCC3)N2C[C@@H]1C1CCCCC1)C12CC3CC(CC(C3)C1)C2` (stereo partly drawn), inhibition in experiment [1] was half-maximal at 1490 nM (IC50).
Same read-out and setting: the same measure for `CC(C)C[C@@H]1CN2C(=NC[C@@H]2C2CCCCC2)N1C(C)C12CC3CC(CC(C3)C1)C2` (stereo partly drawn): 1210 nM.
In the case of `NC(=O)O` [CARBAMIC ACID], the IC50 against Acetylcholinesterase was 67000 nM.
With `CC(C)C[C@@H]1CN2C(=NC[C@H]2C2CCCCC2)N1C(C)C12CC3CC(CC(C3)C1)C2` (stereo partly drawn), half-maximal inhibition in experiment [1] (IC50) was put at 1750 nM.
The same measure, in the same setting: to `C1CCC([C@H]2CN3C(=NC[C@H]3C3CCCCC3)N2CCC2CC3CCC2C3)CC1` (stereo partly drawn) belongs 524 nM.
On the same count and under the same terms, the same measure for `CC(C)C[C@@H]1CN2C(=NC[C@H]2C2CCCCC2)N1CC1CCC(C)CC1` (stereo partly drawn): 738 nM; for `CC1CCC(CN2C3=NC[C@H](C)N3C[C@@H]2C2CCCCC2)CC1` (stereo partly drawn): 5060 nM.
For the molecule `O=C1CNC(=O)CN1` [DIKETOPIPERAZINE], the IC50 in experiment [2] is 30000 nM.
`CC(C)C[C@@H]1CN2C(=NC[C@H]2C2CCCCC2)N1CCCC1CCCCC1`: half-maximal inhibition in experiment [1] (IC50) was put at 1770 nM.
As for `CC(C)C[C@@H]1CN2C(=NC[C@@H]2C2CCCCC2)N1CC1CCC(C)CC1` (stereo partly drawn), the IC50 in experiment [3] was determined as 3680 nM; in experiment [1], 999 nM.
`CC(C)C[C@@H]1CN2C(=NC[C@@H]2C)N1CCCC1CCCCC1` came in with an IC50 in experiment [1] of 5440 nM.
`c1cc2c(cn1)CCCC2` [5,6,7,8-TETRAHYDROISOQUINOLINE] registered an IC50 in experiment [4] of 56 nM.
`CC(C)C[C@@H]1CN2C(=NC[C@@H]2C2CCCCC2)N1CCCC1CCCCC1` showed an IC50 in experiment [1] of 3740 nM.
In turn, `O=c1cc(-c2ccccc2)oc2ccccc12` [FLAVONE] returned a Ki in experiment [5] of 17 nM. This lies in the double-digit nanomolar range.
In experiment [4], `O=C1CNC(=O)N1` [HYDANTOIN] showed an IC50 of 62 nM. This counts as double-digit nanomolar.
With `CC(C)C[C@@H]1CN2C(=NC[C@@H]2C)N1C(C)C12CC3CC(CC(C3)C1)C2` (stereo partly drawn), in experiment [1], the IC50 is 3640 nM. That is a single-digit micromolar value.
The same measure, in the same setting: to `CC(N1C2=NC[C@@H](C3CCCCC3)N2C[C@@H]1C1CCCCC1)C12CC3CC(CC(C3)C1)C2` (stereo partly drawn) belongs greater than 10000 nM; to `CC(C)C[C@@H]1CN2C(=NC[C@@H]2C)N1CCC1CC2CCC1C2` (stereo partly drawn), 2310 nM.
Take `CCCCCC(C)N` (stereo not drawn) [TUAMINOHEPTANE]: at Mu-type opioid receptor, the midpoint of inhibition, the IC50, lay at 14 nM. That is a double-digit nanomolar value.
As to `CC(N1C2=NC[C@H](C)N2C[C@@H]1C1CCCCC1)C12CC3CC(CC(C3)C1)C2` (stereo partly drawn), half-maximal inhibition in experiment [1] (IC50) required 1940 nM.
Turning to `Nc1ncnc2c1ncn2[C@@H]1O[C@H](CO)[C@@H](O)[C@H]1O`, the Ka in experiment [6] is 1e+08 M⁻¹.
In turn, `C1CCC([C@H]2CN3C(=NC[C@@H]3C3CCCCC3)N2CCC2CC3CCC2C3)CC1` (stereo partly drawn) showed an IC50 in experiment [1] of 560 nM.

The term IC50 denotes the midpoint of a concentration-inhibition curve. Lower therefore signals greater potency. The Ki is a dissociation constant, usually derived from enzyme kinetics or from competition with a known ligand. Low values mean higher affinity, high ones lower affinity.
